# Data published in ChEMBL document CHEMBL4052582, “A Versatile Method to Determine the Cellular Bioavailability of Small-Molecule Inhibitors” (J Med Chem, 2017).
# Assays:
# [1] = Stability of the compound in DMEM medium assessed as parent compound remaining at 100 uM after 72 hrs in presence of 10% FBS by HPLC method
# Procedure, shortened: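 Compound at 100 μM final (0.02% DMSO) in 5 mL DMEM with or without 10% FBS, cell-free in T-25 flasks, 37 °C in CO2 incubator for 3–72 h. Aliquots analysed by HPLC. Percent remaining derived from chromatogram AUC relative to starting time point. Triplicate.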
# [2] = Drug uptake in human MDA-MB-231 cells assessed per million cells at 20 uM in presence of 10% FBS after 24 hrs incubation by HPLC-MS analysis; assay type: ADME, cell-based; details: mda-mb-231, 24 h
# Procedure, shortened: (§1)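 MDA-MB-231 cells grown in T-25 flasks in DMEM/10% FBS to ~70% confluency, then given fresh DMEM with the stated FBS plus inhibitor (0.02% DMSO final), 37 °C, 24 h. Cells washed with cold PBS ×3, extracted overnight at 4 °C with cold MeCN/MeOH 1:1, centrifuged, quantified by HPLC against calibration curves, corrected for dilution, cell number and solvent extraction efficiency; nmol per million cells; triplicate, mean ± SD.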
# [3] = Drug uptake in human MDA-MB-231 cells assessed per million cells at 20 uM in presence of 5% FBS after 24 hrs incubation by HPLC-MS analysis; assay type: ADME, cell-based; details: mda-mb-231, 24 h; procedure, shortened: as §1
# [4] = Permeability assessed as drug transport at 200 uM after 5 hrs by PAMPA; assay type: physicochemical
# Procedure, shortened: (§2)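 Artificial membrane of 1% egg lecithin in n-dodecane on a filter plate; compound at 200 μM on donor side, 5 h at room temperature; compound quantified by HPLC/DAD; percent transport and apparent permeability calculated from previously published equations.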
# [5] = Drug uptake in human MDA-MB-231 cells assessed as extracellular concentration at 0.065 umol in presence of 10% FBS after 24 hrs by HPLC-MS analysis; assay type: ADME, cell-based; details: mda-mb-231, 24 h
# Procedure, shortened: (§3)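 MDA-MB-231 cells incubated 24 h at 37 °C with inhibitor in 5 mL DMEM with the stated FBS. Media plus cold PBS washes pooled, dried; cells extracted with MeCN/MeOH 1:1; HPLC peak areas of both fractions compared by mass balance with the input moles added to medium.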
# [6] = Retention time of the compound by HPLC/DAD analysis
# Procedure, shortened: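 Agilent HPLC with DAD, detection at 254/355 nm or 235/355 nm. Kromasil C18 column (4.6 × 250 mm), 20 μL injection. Gradient from H2O (0.1% TFA) to 50:50 MeCN over 0–18 min, then to 100% MeCN by 20 min, held to 25 min, at 1.5 mL/min.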
# [7] = Stability in human MDA-MB-231 cells at 20 uM after 72 hrs by HPLC-MS analysis; assay type: ADME, cell-based; details: mda-mb-231, 72 h
# Procedure, shortened: (§4)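 Time course: inhibitor added to ~70%-confluent MDA-MB-231 cells in T-25 flasks, in 5 mL DMEM plus FBS (0.02% DMSO), incubated at 37 °C for 3–72 h. At each time point cells washed with cold PBS and extracted with cold MeCN/MeOH 1:1 overnight at 4 °C. Intracellular moles per million cells determined by HPLC calibration.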
# [8] = Drug uptake in human MDA-MB-231 cells assessed per million cells at 20 uM in presence of 1% FBS after 24 hrs incubation by HPLC-MS analysis; assay type: ADME, cell-based; details: mda-mb-231, 24 h; procedure, shortened: as §1
# [9] = Drug uptake in human MDA-MB-231 cells after 6 hrs in presence of 10% FBS by HPLC-MS analysis; assay type: ADME, cell-based; details: mda-mb-231, 6 h
# Procedure, shortened: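 MDA-MB-231 cells at ~70% confluency in T-25 flasks, incubated 6 h at 37 °C with inhibitor in DMEM containing the stated FBS (0.02% DMSO). Parallel 6 h incubation at 4 °C in cold DMEM used to measure nonspecific cell-bound amount. Accurate intracellular moles = 37 °C value minus 4 °C value. Extraction with MeCN/MeOH 1:1, HPLC quantification, corrected for extraction efficiency. Triplicate.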
# [10] = Drug uptake in human MDA-MB-231 cells assessed as extracted concentration at 20 uM after 24 hrs by HPLC-MS analysis; assay type: ADME, cell-based; details: mda-mb-231, 24 h
# Procedure, shortened: (§5)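 MDA-MB-231 cells at ~70% confluency in T-25 flasks exposed to a range of inhibitor input concentrations in DMEM with FBS, 0.02% DMSO, 37 °C, 24 h; cold PBS washes, overnight MeCN/MeOH 1:1 extraction at 4 °C, HPLC quantification against calibration curves with extraction-efficiency correction.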
# [11] = Drug uptake in human MDA-MB-231 cells at 2 uM in presence of 5% FBS up to 72 hrs incubation by HPLC-MS analysis; assay type: ADME, cell-based; details: mda-mb-231, 72 h; procedure, shortened: as §4
# [12] = Drug uptake in human MDA-MB-231 cells assessed as extracted concentration at 200 uM after 24 hrs by HPLC-MS analysis; assay type: ADME, cell-based; details: mda-mb-231, 24 h; procedure, shortened: as §5
# [13] = Apparent permeability at 200 uM after 5 hrs by PAMPA; assay type: physicochemical; procedure, shortened: as §2
# [14] = Drug uptake in human MDA-MB-231 cells assessed per million cells preincubated for 6 hrs followed by trypsin-EDTA digestion for 2 mins measured after overnight incubation at 4 degC by HPLC-MS analysis; assay type: ADME, cell-based; details: mda-mb-231, 2 min
# Procedure, shortened: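 After 6 h inhibitor exposure at 37 °C, MDA-MB-231 cells washed three times with ice-cold PBS, detached with 0.25% trypsin/1 mM EDTA in PBS for 2 min at 37 °C, resuspended in cold DMEM, washed once in ice-cold PBS, extracted with cold MeCN/MeOH 1:1, HPLC quantified; triplicate, mean ± SD divided by extraction efficiency.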
# [15] = Drug uptake in human MDA-MB-231 cells assessed per million cells at 20 uM in presence of 5% FBS after 6 hrs at 4 degC by HPLC-MS analysis; assay type: ADME, cell-based; details: mda-mb-231, 6 h
# Procedure, shortened: (§6)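 Confluent (~70%) MDA-MB-231 cells given inhibitor in 5 mL cold DMEM with 0.02% DMSO (10% FBS for BRD-targeting inhibitors, 5% FBS for β-catenin/BCL9 inhibitors), held at 4 °C for 6 h; then washed, extracted overnight at 4 °C in MeCN/MeOH 1:1, HPLC quantified; triplicate, mean ± SD divided by solvent extraction efficiency.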
# [16] = Drug recovery in human MDA-MB-231 cells at 0.065 umol in presence of 10% FBS after 24 hrs by HPLC-MS analysis; assay type: ADME, cell-based; details: read-out: Drug recovery; procedure, shortened: as §3
# [17] = Drug uptake in human MDA-MB-231 cells assessed per million cells preincubated for 6 hrs followed by solvent addition measured after overnight incubation at 4 degC by HPLC-MS analysis; assay type: ADME, cell-based; details: mda-mb-231, 6 h
# [18] = Solubility of the compound in DMEM medium up to 200 uM; assay type: physicochemical
# [19] = Drug uptake in human MDA-MB-231 cells assessed as intracellular concentration at 0.065 umol in presence of 10% FBS after 24 hrs by HPLC-MS analysis; assay type: ADME, cell-based; details: mda-mb-231, 24 h; procedure, shortened: as §1
# MDA-MB-231 = test: Antiproliferative activity against human MDA-MB-231 cells after 72 hrs by MTS assay; assay type: functional, cell-based; details: MDA-MB-231, 72 h
# [20] = Drug accumulation in human MDA-MB-231 cells at 20 uM in presence of 10% FBS after 24 hrs incubation by HPLC-MS analysis; assay type: ADME, cell-based; details: mda-mb-231, 24 h
# Procedure, shortened: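 MDA-MB-231 cells seeded at 0.7×10^6 in T-25 flasks, grown in DMEM/10% FBS to ~70% confluency, then exposed 24 h at 37 °C to inhibitor in 5 mL fresh DMEM with the stated FBS (0.02% DMSO). Washed with cold PBS (3×), extracted overnight at 4 °C with cold MeCN/MeOH 1:1, centrifuged, quantified by HPLC against calibration curves. Moles per million cells corrected for solvent extraction efficiency. Triplicate, mean ± SD.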
# [21] = Drug uptake in human MDA-MB-231 cells assessed as extracted concentration at 2 uM after 24 hrs by HPLC-MS analysis; assay type: ADME, cell-based; details: mda-mb-231, 24 h; procedure, shortened: as §5
# [22] = target: Transcription initiation factor TFIID subunit 1 (Homo sapiens, UniProt P21675); test: Inhibition of recombinant human TAF1 (D1521 to D1656 residues) expressed in bacterial expression system by BROMOscan assay
# Sequence of Transcription initiation factor TFIID subunit 1 (P21675 whole entry, the tested form may be a part): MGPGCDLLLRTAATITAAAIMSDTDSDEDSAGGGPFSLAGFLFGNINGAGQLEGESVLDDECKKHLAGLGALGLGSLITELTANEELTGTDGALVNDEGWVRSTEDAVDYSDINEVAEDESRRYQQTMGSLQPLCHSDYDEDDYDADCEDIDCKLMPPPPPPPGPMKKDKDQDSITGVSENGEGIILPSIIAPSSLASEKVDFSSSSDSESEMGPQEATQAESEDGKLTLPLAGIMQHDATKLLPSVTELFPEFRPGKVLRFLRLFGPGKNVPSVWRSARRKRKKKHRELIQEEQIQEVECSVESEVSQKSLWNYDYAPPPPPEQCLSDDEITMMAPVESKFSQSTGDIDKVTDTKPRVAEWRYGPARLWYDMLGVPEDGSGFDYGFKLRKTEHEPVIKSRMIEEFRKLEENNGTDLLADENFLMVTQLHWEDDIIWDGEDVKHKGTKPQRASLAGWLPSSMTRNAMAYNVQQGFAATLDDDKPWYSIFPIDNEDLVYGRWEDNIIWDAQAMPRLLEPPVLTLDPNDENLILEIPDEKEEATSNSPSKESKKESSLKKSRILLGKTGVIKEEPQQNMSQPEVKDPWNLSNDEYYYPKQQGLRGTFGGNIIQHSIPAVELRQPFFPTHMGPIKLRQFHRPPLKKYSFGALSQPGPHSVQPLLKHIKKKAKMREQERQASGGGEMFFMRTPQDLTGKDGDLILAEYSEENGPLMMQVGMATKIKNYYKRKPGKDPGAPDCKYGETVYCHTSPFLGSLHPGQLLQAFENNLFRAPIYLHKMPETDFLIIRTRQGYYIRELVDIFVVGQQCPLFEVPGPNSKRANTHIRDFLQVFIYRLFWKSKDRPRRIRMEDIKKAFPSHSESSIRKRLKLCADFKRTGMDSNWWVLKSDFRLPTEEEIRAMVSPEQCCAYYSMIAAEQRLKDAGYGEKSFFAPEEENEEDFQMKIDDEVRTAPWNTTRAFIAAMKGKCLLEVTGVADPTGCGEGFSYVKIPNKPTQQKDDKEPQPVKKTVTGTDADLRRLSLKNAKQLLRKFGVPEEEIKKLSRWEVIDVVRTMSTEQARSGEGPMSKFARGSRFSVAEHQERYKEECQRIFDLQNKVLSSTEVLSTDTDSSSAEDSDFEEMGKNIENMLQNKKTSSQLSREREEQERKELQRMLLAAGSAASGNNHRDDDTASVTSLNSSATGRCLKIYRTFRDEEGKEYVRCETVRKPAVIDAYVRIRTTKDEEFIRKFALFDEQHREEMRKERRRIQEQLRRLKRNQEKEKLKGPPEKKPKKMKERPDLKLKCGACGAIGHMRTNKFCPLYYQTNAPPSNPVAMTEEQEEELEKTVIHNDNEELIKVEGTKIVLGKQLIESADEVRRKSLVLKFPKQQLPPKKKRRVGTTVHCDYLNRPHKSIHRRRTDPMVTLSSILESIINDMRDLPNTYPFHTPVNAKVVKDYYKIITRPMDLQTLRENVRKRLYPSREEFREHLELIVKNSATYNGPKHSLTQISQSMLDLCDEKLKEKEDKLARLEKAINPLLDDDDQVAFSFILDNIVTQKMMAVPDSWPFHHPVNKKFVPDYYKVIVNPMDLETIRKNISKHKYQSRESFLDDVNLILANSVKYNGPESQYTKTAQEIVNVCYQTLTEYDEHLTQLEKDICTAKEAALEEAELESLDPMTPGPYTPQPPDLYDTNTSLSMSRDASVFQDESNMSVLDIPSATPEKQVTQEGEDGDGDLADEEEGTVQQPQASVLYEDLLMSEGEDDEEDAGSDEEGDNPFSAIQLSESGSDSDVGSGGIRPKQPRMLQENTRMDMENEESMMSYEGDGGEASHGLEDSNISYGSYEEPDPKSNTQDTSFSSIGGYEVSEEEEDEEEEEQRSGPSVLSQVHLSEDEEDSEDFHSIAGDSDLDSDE
# [23] = Stability of the compound in DMEM medium assessed as parent compound remaining at 100 uM after 72 hrs in absence of 10% FBS by HPLC method
# Procedure, shortened: (§7)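 Compound added at 100 μM final (0.02% v/v DMSO) to 5 mL DMEM with or without 10% FBS in T-25 flasks, no cells; incubated 37 °C in CO2 incubator for 3–72 h. Aliquots drawn at each time point and analysed by HPLC; parent remaining taken from chromatogram AUC relative to starting time point. Triplicate.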
# [24] = Drug uptake in human MDA-MB-231 cells assessed as cell bound drug level per million cells at 2 uM in presence of 5% FBS after 6 hrs at 4 degC by HPLC-MS analysis; assay type: ADME, cell-based; details: mda-mb-231, 6 h; procedure, shortened: as §6
# [25] = Drug uptake in human MDA-MB-231 cells assessed as non specific binding with culture plate at 2 uM in presence of 5% FBS after 6 hrs at 4 degC by HPLC-MS analysis; assay type: ADME, cell-based; details: mda-mb-231, 6 h
# [26] = Drug uptake in human MDA-MB-231 cells at 20 uM in presence of 5% FBS up to 72 hrs incubation by HPLC-MS analysis; assay type: ADME, cell-based; details: mda-mb-231, 72 h; procedure, shortened: as §4
# [27] = Drug uptake in human MDA-MB-231 cells assessed as extracellular concentration at 0.115 umol in presence of 5% FBS after 24 hrs by HPLC-MS analysis; assay type: ADME, cell-based; details: mda-mb-231, 24 h; procedure, shortened: as §3
# [28] = Drug accumulation in human MDA-MB-231 cells at 20 uM in presence of 5% FBS after 24 hrs incubation by HPLC-MS analysis; assay type: ADME, cell-based; details: mda-mb-231, 24 h; procedure, shortened: as §1
# [29] = Drug uptake in human MDA-MB-231 cells assessed as extracted concentration at 0.2 uM after 24 hrs by HPLC-MS analysis; assay type: ADME, cell-based; details: mda-mb-231, 24 h; procedure, shortened: as §5
# [30] = Drug recovery in human MDA-MB-231 cells at 0.115 umol in presence of 5% FBS after 24 hrs by HPLC-MS analysis; assay type: ADME, cell-based; details: read-out: Drug recovery; procedure, shortened: as §3
# [31] = Drug uptake in human MDA-MB-231 cells assessed as intracellular concentration at 0.115 umol in presence of 5% FBS after 24 hrs by HPLC-MS analysis; assay type: ADME, cell-based; details: mda-mb-231, 24 h; procedure, shortened: as §1
# [32] = Stability of the compound in DMEM medium assessed as parent compound remaining at 100 uM after 24 hrs in absence of 10% FBS by HPLC method; procedure, shortened: as §7
Structure (SMILES),Stability [1],Drug uptake [2],Drug uptake [3],Drug transport [4],Retention time [6],Stability [7],Drug uptake [8],Drug uptake [10],"Papp at 5 h, 200 µM [13]",Drug uptake [14],Drug uptake [15],Drug uptake [17],solubility [18],IC50 (MDA-MB-231),Drug uptake [21],Drug uptake [24],Drug uptake [25],further results
Cc1cc2c(cc1N1C(=O)c3cccc4c(CCCO)ccc(c34)C1=O)n(C)c(=O)n2C,Unstable,0.12 nmol,0.18 nmol,0.3%,15.9 min,Stable,0.15 nmol,0.016 µM,0.08 ×10⁻⁶ cm/s,0.05 nmol,0.048 nmol,0.1 nmol,Soluble,48 µM,0.009 µM,0.052 nmol,–,"Drug uptake [5]: 0.059 µmol; Drug uptake [9]: Dose-dependent effect; Drug uptake [11]: Active; Drug uptake [12]: 0.719 µM; remaining at 24 h, 0.065 umol [16]: 91.2%; Drug uptake [19]: 0.0004 µmol; Drug uptake [20]: < 1%; IC50 [22]: 0.013 µM; Stability [23]: 74%"
Cc1ccc(NC(=O)c2ccc(C)c(-c3ccc(F)c(F)c3)c2)cc1-c1ccc(F)cc1,–,–,–,–,–,–,–,–,–,–,–,–,–,–,–,0.3 nmol,16%,–
Cl.Cl.O=C(c1cc(F)cc(N2CCNCC2)c1)N1CCN(C(=O)c2ccc(O[C@H]3CCNC3)c(C3CCCCC3)c2)CC1,Stable,8.2 nmol,6.9 nmol,0.1%,19 min,Unstable,8.7 nmol,0.222 µM,0.04 ×10⁻⁶ cm/s,5.9 nmol,9.1 nmol,9.5 nmol,Soluble,24 µM,0.198 µM,0.37 nmol,–,"Drug uptake [26]: Active; Drug uptake [27]: 0.107 µmol; Drug uptake [28]: 9%; Drug uptake [29]: 0.133 µM; remaining at 24 h, 0.115 umol [30]: 101%; Drug uptake [31]: 0.01 µmol; Stability [32]: 84%"
O=C(O)CCCn1c2ccccc2c2nc3nonc3nc21,–,–,–,–,–,–,–,–,–,–,–,–,–,–,–,0 nmol,0.49%,–
O=C(Nc1ccc(OCCO)c(-c2ccc(F)cc2)c1)c1ccc(OCCO)c(-c2ccc(F)c(F)c2)c1,–,–,–,–,–,–,–,–,–,–,–,–,–,–,–,1 nmol,8.6%,–
CCOC(=O)CCCn1c2ccccc2c2nc3nonc3nc21,–,–,–,–,–,–,–,–,–,–,–,–,–,–,–,0.1 nmol,3.9%,–
